Measurements: ChEMBL document CHEMBL4689842, “EUbOPEN Chemogenomics Library wave 1” (2021)

System: Fibroblast
Assay: Multiplex assay against human fibroblast
Type: toxicity, cell-based
Procedure, shortened: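 With compound added, live cells were imaged on a CQ1 microscope at 37°C and 5% CO2; staining with Hoechst33342, BioTracker Green Microtubule Cytoskeleton Dye, MitoTracker Red and Annexin V Alexa Fluor 680 had been done at seeding. The CellPathfinder machine-learning gating scheme split cells into Hoechst high-intensity objects or normal cells, normal cells into healthy, pyknosed or fragmented nuclei, and pyknosed cells into mitotic or apoptotic. The tubulin, mitochondrial-mass and membrane-permeability phenotypes are per cents of healthy-nucleus cells.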

[1] = 12 h, 1 µM, compound concentration 1 uM, replicate 1
[2] = 12 h, 1 µM, compound concentration 1 uM, replicate 2
[3] = 12 h, 10 µM, compound concentration 10 uM, replicate 1
[4] = 12 h, 10 µM, compound concentration 10 uM, replicate 2
[5] = 24 h, 1 µM, compound concentration 1 uM, replicate 1
[6] = 24 h, 1 µM, compound concentration 1 uM, replicate 2
[7] = 24 h, 10 µM, compound concentration 10 uM, replicate 1
[8] = 24 h, 10 µM, compound concentration 10 uM, replicate 2
[9] = 48 h, 1 µM, compound concentration 1 uM, replicate 1
[10] = 48 h, 1 µM, compound concentration 1 uM, replicate 2
[11] = 48 h, 10 µM, compound concentration 10 uM, replicate 1
[12] = 48 h, 10 µM, compound concentration 10 uM, replicate 2

Cc1cc(C)c(S(=O)(=O)N(Cc2ccc(-c3cccc(S(C)(=O)=O)c3)cc2)Cc2ccc(C(F)(F)F)o2)c(C)c1
Population Apoptotic (%) [1]: 68%
Population Fragmented Nuclei (%) [1]: 20%
Population Healthy Nuclei (%) [1]: 45%
Population Hoechst High Intensity Objects (%) [1]: 8%
Population Membrane Permeable-Phenotype (%) [1]: 19%
Population Mitochondria Different-Phenotype (%) [1]: 8%
Population Mitotic Cells (%) [1]: 32%
Population Normal (%) [1]: 91%
Population Pyknosed Nuclei (%) [1]: 34%
Population Tubulin-Different-Phenotype (%) [1]: 55%
Total Cell Count [1]: 161
Population Apoptotic (%) [2]: 66%
Population Fragmented Nuclei (%) [2]: 15%
Population Healthy Nuclei (%) [2]: 80%
Population Hoechst High Intensity Objects (%) [2]: 6%
Population Membrane Permeable-Phenotype (%) [2]: 3%
Population Mitochondria Different-Phenotype (%) [2]: 21%
Population Mitotic Cells (%) [2]: 33%
Population Normal (%) [2]: 93%
Population Pyknosed Nuclei (%) [2]: 3%
Population Tubulin-Different-Phenotype (%) [2]: 27%
Total Cell Count [2]: 72
Population Apoptotic (%) [3]: 51%
Population Fragmented Nuclei (%) [3]: 40%
Population Healthy Nuclei (%) [3]: 27%
Population Hoechst High Intensity Objects (%) [3]: 45%
Population Membrane Permeable-Phenotype (%) [3]: 25%
Population Mitochondria Different-Phenotype (%) [3]: 7%
Population Mitotic Cells (%) [3]: 48%
Population Normal (%) [3]: 54%
Population Pyknosed Nuclei (%) [3]: 31%
Population Tubulin-Different-Phenotype (%) [3]: 74%
Total Cell Count [3]: 179
Population Apoptotic (%) [4]: 0%
Population Fragmented Nuclei (%) [4]: 14%
Population Healthy Nuclei (%) [4]: 77%
Population Hoechst High Intensity Objects (%) [4]: 22%
Population Membrane Permeable-Phenotype (%) [4]: 3%
Population Mitochondria Different-Phenotype (%) [4]: 3%
Population Mitotic Cells (%) [4]: 100%
Population Normal (%) [4]: 77%
Population Pyknosed Nuclei (%) [4]: 8%
Population Tubulin-Different-Phenotype (%) [4]: 11%
Total Cell Count [4]: 81
Population Apoptotic (%) [5]: 45%
Population Fragmented Nuclei (%) [5]: 21%
Population Healthy Nuclei (%) [5]: 64%
Population Hoechst High Intensity Objects (%) [5]: 9%
Population Membrane Permeable-Phenotype (%) [5]: 25%
Population Mitochondria Different-Phenotype (%) [5]: 6%
Population Mitotic Cells (%) [5]: 54%
Population Normal (%) [5]: 90%
Population Pyknosed Nuclei (%) [5]: 14%
Population Tubulin-Different-Phenotype (%) [5]: 58%
Total Cell Count [5]: 171
Population Apoptotic (%) [6]: 0%
Population Fragmented Nuclei (%) [6]: 14%
Population Healthy Nuclei (%) [6]: 80%
Population Hoechst High Intensity Objects (%) [6]: 1%
Population Membrane Permeable-Phenotype (%) [6]: 5%
Population Mitochondria Different-Phenotype (%) [6]: 18%
Population Mitotic Cells (%) [6]: 100%
Population Normal (%) [6]: 98%
Population Pyknosed Nuclei (%) [6]: 5%
Population Tubulin-Different-Phenotype (%) [6]: 32%
Total Cell Count [6]: 86
Population Apoptotic (%) [7]: 77%
Population Fragmented Nuclei (%) [7]: 34%
Population Healthy Nuclei (%) [7]: 46%
Population Hoechst High Intensity Objects (%) [7]: 42%
Population Membrane Permeable-Phenotype (%) [7]: 31%
Population Mitochondria Different-Phenotype (%) [7]: 18%
Population Mitotic Cells (%) [7]: 22%
Population Normal (%) [7]: 57%
Population Pyknosed Nuclei (%) [7]: 18%
Population Tubulin-Different-Phenotype (%) [7]: 72%
Total Cell Count [7]: 166
Population Apoptotic (%) [8]: 14%
Population Fragmented Nuclei (%) [8]: 15%
Population Healthy Nuclei (%) [8]: 71%
Population Hoechst High Intensity Objects (%) [8]: 10%
Population Membrane Permeable-Phenotype (%) [8]: 5%
Population Mitochondria Different-Phenotype (%) [8]: 10%
Population Mitotic Cells (%) [8]: 85%
Population Normal (%) [8]: 89%
Population Pyknosed Nuclei (%) [8]: 13%
Population Tubulin-Different-Phenotype (%) [8]: 15%
Total Cell Count [8]: 109
Population Apoptotic (%) [9]: 72%
Population Fragmented Nuclei (%) [9]: 30%
Population Healthy Nuclei (%) [9]: 58%
Population Hoechst High Intensity Objects (%) [9]: 8%
Population Membrane Permeable-Phenotype (%) [9]: 16%
Population Mitotic Cells (%) [9]: 27%
Population Normal (%) [9]: 91%
Population Pyknosed Nuclei (%) [9]: 11%
Population Tubulin-Different-Phenotype (%) [9]: 40%
Total Cell Count [9]: 178
Population Apoptotic (%) [10]: 66%
Population Fragmented Nuclei (%) [10]: 17%
Population Healthy Nuclei (%) [10]: 79%
Population Hoechst High Intensity Objects (%) [10]: 10%
Population Membrane Permeable-Phenotype (%) [10]: 18%
Population Mitochondria Different-Phenotype (%) [10]: 2%
Population Mitotic Cells (%) [10]: 33%
Population Normal (%) [10]: 89%
Population Pyknosed Nuclei (%) [10]: 2%
Population Tubulin-Different-Phenotype (%) [10]: 32%
Total Cell Count [10]: 114
Population Apoptotic (%) [11]: 100%
Population Fragmented Nuclei (%) [11]: 47%
Population Healthy Nuclei (%) [11]: 49%
Population Hoechst High Intensity Objects (%) [11]: 40%
Population Membrane Permeable-Phenotype (%) [11]: 45%
Population Mitochondria Different-Phenotype (%) [11]: 3%
Population Mitotic Cells (%) [11]: 0%
Population Normal (%) [11]: 59%
Population Pyknosed Nuclei (%) [11]: 2%
Population Tubulin-Different-Phenotype (%) [11]: 63%
Total Cell Count [11]: 192
Population Fragmented Nuclei (%) [12]: 21%
Population Healthy Nuclei (%) [12]: 77%
Population Hoechst High Intensity Objects (%) [12]: 12%
Population Membrane Permeable-Phenotype (%) [12]: 5%
Population Normal (%) [12]: 87%
Population Pyknosed Nuclei (%) [12]: 1%
Population Tubulin-Different-Phenotype (%) [12]: 22%
Total Cell Count [12]: 86
